Test results from ChEMBL document CHEMBL1129633, “Synthesis and pharmacological testing of dequalinium analogues as blockers of the apamin-sensitive Ca(2+)-activated K+ channel: variation of the length of the alkylene chain” (J Med Chem, 1996).

Tests used:
Rattus norvegicus [1] = organism: Rattus norvegicus; assay: The equieffective molar ratio of the concentrations of the test compound and dequalinium that cause 50% inhibition of the after hyper polarization (AHP); format: functional
In short: (§1)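 Cultured neurons (3-10 days in culture); action potentials evoked every 5 s by depolarizing current pulses; drugs applied at known concentration in continuously flowing bath. AHP amplitude measured with and without compound for percent inhibition. Dequalinium tested on every cell; EMR = ratio of concentrations of compound and dequalinium giving 50% AHP inhibition in the same experiment. IC50 and EMR from simultaneous nonlinear least-squares Hill fits; each concentration tested on at least three neurons.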

Rattus norvegicus [2] = organism: Rattus norvegicus; assay: Compound was tested for its ability to inhibit the after hyperpolarization which follows the action potential in rat sympathetic neurons.; format: functional, organism-based; details: Sympathetic neuron; in short: as §1
Rattus norvegicus [3] = organism: Rattus norvegicus; assay: The equieffective molar ratio of the concentrations of the test compound and after hyperpolarization (AHP); format: functional

Structure (SMILES) | IC50 (Rattus norvegicus [2]) [nM] | EMR (Rattus norvegicus [1]) | EMR (Rattus norvegicus [3])
Nc1cc[n+](CCCCCCCCCC[n+]2ccc(N)c3ccccc32)c2ccccc12 | – | 1.3 | –
Nc1cc[n+](CCCCCCCC[n+]2ccc(N)c3ccccc32)c2ccccc12 | 2000 | 2.1 | –
Cc1cc(N)c2ccccc2[n+]1CCCCCCCCCC[n+]1c(C)cc(N)c2ccccc21.[Cl-].[Cl-] [DEQUALINIUM CHLORIDE] | 900 | – | 1
Nc1cc[n+](CCC[n+]2ccc(N)c3ccccc32)c2ccccc12 | 4500 | – | 8.3

The remaining molecules from weak to strong by IC50 (Rattus norvegicus [2]), led by results:

IC50 (Rattus norvegicus [2]) [nM] | Structure (SMILES) | EMR (Rattus norvegicus [1]) | EMR (Rattus norvegicus [3])
2000 | Nc1cc[n+](CCCCCC[n+]2ccc(N)c3ccccc32)c2ccccc12 | 1.8 | –
1800 | Nc1cc[n+](CCCC[n+]2ccc(N)c3ccccc32)c2ccccc12 | 3.2 | –
1700 | Nc1cc[n+](CCCCCCCCCCCC[n+]2ccc(N)c3ccccc32)c2ccccc12 | 1.8 | –
1000 | Nc1cc[n+](CCCCC[n+]2ccc(N)c3ccccc32)c2ccccc12 | 1 | –
